A word on the IC50: it is the midpoint of a concentration-inhibition curve.

Assay [1] deals with Streptococcus pyogenes. As to the kind of experiment: Antibacterial activity against penicillin-susceptible Streptococcus pyogenes clinical isolates after 24 hrs by broth microdilution method. Type of assay: functional. For orientation: Dilution methods test growth across graded concentrations, often in twofold steps.
Assay [2] has as its system Staphylococcus epidermidis. As to the kind of experiment: Ratio of cinnamic acid MIC to compound MIC for Staphylococcus epidermidis. Type of assay: functional.
In assay [3] the test system is Staphylococcus epidermidis. Briefly: Antibacterial activity against penicillin-resistant Staphylococcus epidermidis clinical isolates after 24 hrs by broth microdilution method. It is filed as functional.
In assay [4] the test system is Staphylococcus aureus. Briefly: microbe, parasite or virus in culture. As to conditions: ATCC 29213, 24 h. Type of assay: functional.
Assay [5] deals with Staphylococcus aureus. Briefly: Antibacterial activity against penicillin-resistant Staphylococcus aureus clinical isolates after 24 hrs by broth microdilution method. It is filed as functional.
In assay [6] the test system is Escherichia coli. As to the kind of experiment: microbe, parasite or virus in culture. It is filed as functional. As to conditions: ATCC 25922, 24 h.
Assay [7] has as its system Staphylococcus epidermidis. Briefly: Ratio of ciprofloxacin MIC to compound MIC for Staphylococcus epidermidis. Type of assay: functional.
Assay [8] relates to Streptococcus pyogenes. As to the kind of experiment: Antibacterial activity against penicillin-resistant Streptococcus pyogenes clinical isolates after 24 hrs by broth microdilution method. It is filed as functional.
Assay [9] concerns Bacillus subtilis. Briefly: microbe, parasite or virus in culture. The conditions noted are these: ATCC 9372, 24 h. Type of assay: functional.
The subject of assay [10] is Pseudomonas aeruginosa. As to the kind of experiment: microbe, parasite or virus in culture. Type of assay: functional. The conditions noted are these: ATCC 27853, 24 h.
Assay [11] deals with Staphylococcus aureus. Briefly: microbe, parasite or virus in culture. It is filed as functional. As to conditions: ATCC 25923, 24 h.
Assay [12] concerns Bacillus subtilis. As to the kind of experiment: microbe, parasite or virus in culture. It is filed as functional. As to conditions: ATCC 9372, 5 h.
Assay [13] deals with T1, Cell division protein FtsZ (Escherichia coli K-12) (UniProt P0A9A6).
T1 sequence (whole entry): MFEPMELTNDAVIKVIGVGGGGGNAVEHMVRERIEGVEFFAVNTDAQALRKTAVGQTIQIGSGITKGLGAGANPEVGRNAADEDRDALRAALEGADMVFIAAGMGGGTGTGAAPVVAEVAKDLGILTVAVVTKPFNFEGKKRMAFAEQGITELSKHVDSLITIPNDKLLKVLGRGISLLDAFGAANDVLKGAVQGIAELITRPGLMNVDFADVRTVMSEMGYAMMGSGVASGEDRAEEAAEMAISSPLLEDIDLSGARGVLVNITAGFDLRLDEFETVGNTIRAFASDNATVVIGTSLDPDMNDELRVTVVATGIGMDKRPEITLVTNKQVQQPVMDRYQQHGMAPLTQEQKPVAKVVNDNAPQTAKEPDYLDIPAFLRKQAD
Briefly: (§1) Inhibition of Escherichia coli ATCC 25922 recombinant N-His6-tagged FtsZ polymerization expressed in Escherichia coli BL21(DE3) incubated for 15 mins prior to GTP addition measured after 390 mins by malachite green staining-based GTPase assay. As to conditions: in the assay text read “30 mins” for “390 mins”. In a few lines:
(§2)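 Purified N-His6 E. coli FtsZ (10 µM) in 50 mM MES, 5 mM MgCl2, 50 mM KCl, pH 6.5 with compound at varying concentrations (2% DMSO), preincubated 15 min at room temperature. 50 μM GTP then added for 30 min at 37°C. Released phosphate measured by Malachite Green reagent (20% v/v) at A620, background-subtracted and read against a phosphate standard curve.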

In assay [14] the target is T2, Cell division protein FtsZ (Escherichia coli K-12, UniProt P0A9A6).
T2 sequence (P0A9A6 whole entry): T1 sequence (whole entry)
The description is as §1. As to conditions: in the assay text read “30 mins” for “390 mins”. In outline:
as §2

In assay [15] the test system is Escherichia coli. Briefly: microbe, parasite or virus in culture. It is filed as functional. As to conditions: ATCC 25922, 5 h.
In assay [16] the target is T1, Cell division protein FtsZ (Escherichia coli K-12). Briefly: Inhibition of Escherichia coli ATCC 25922 recombinant N-His6-tagged FtsZ polymerization expressed in Escherichia coli BL21(DE3) by light scattering assay. In outline: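 E. coli FtsZ (N-His6, expressed in BL21(DE3), Ni-affinity purified) at 12 µM in 50 mM MES, 5 mM MgCl2, 50 mM KCl, pH 6.5 with compound at various concentrations, 2% DMSO, 30°C. Right-angle light scattering at 400 nm (excitation and emission). 120 s baseline, then polymerization started with 2 mM GTP and followed for 2000 s.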

Assay [17] has as its system Staphylococcus epidermidis. As to the kind of experiment: Ratio of curcumin MIC to compound MIC for Staphylococcus epidermidis. Type of assay: functional.
The test system of assay [18] is Staphylococcus aureus. As to the kind of experiment: microbe, parasite or virus in culture. It is filed as functional. As to conditions: ATCC 25923, 5 h.
The test system of assay [19] is Pseudomonas aeruginosa. Briefly: microbe, parasite or virus in culture. It is filed as functional. The conditions noted are these: ATCC 27853, 5 h.
Assay [20] has as its system Bacillus subtilis. Briefly: Antibacterial activity against Bacillus subtilis. Type of assay: functional. In a few lines: (§3)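 NCCLS tube-dilution MIC using B. subtilis ATCC9372 and E. coli ATCC25922. Strains were grown on Mueller Hinton agar at 37°C for 24 h. […] Tubes were incubated at 37°C for 24 h, and the MIC was read as the last tube without turbidity.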
The test system of assay [21] is Escherichia coli. As to the kind of experiment: Antibacterial activity against Escherichia coli. Type of assay: functional. In outline: as §3
For assay [22], the system named is Staphylococcus aureus. As to the kind of experiment: Ratio of ciprofloxacin MIC to compound MIC for penicillin-susceptible Staphylococcus aureus ATCC 25923. It is filed as functional.
Assay [23] relates to Staphylococcus aureus. As to the kind of experiment: Ratio of cinnamic acid MIC to compound MIC for penicillin-susceptible Staphylococcus aureus ATCC 25923. Type of assay: functional.
Assay [24] concerns Staphylococcus aureus. As to the kind of experiment: Ratio of curcumin MIC to compound MIC for penicillin-susceptible Staphylococcus aureus ATCC 25923. It is filed as functional.

Molecules are shown by their SMILES. Converted amounts (≈) assume the structure as drawn.

As for `Cc1nc2ccccc2n1C(=O)/C=C/c1ccc(Cl)cc1Cl`, the MIC was over 128 µg/mL with Streptococcus pyogenes [1]; 4 µg/mL (≈ 12.1 µM) in [3]; over 128 µg/mL with Staphylococcus aureus [4]; 16 µg/mL (≈ 48.3 µM) in the assay on Staphylococcus aureus [5]; 128 µg/mL (≈ 386 µM) in the assay on Escherichia coli [6]; 64 µg/mL (≈ 193 µM) against Streptococcus pyogenes [8]. Besides, the MIC in the assay on Bacillus subtilis [9] was 128 µg/mL (≈ 386 µM); against Pseudomonas aeruginosa [10], 128 µg/mL (≈ 386 µM); against Staphylococcus aureus [11] it was 4 µg/mL (≈ 12.1 µM); against Bacillus subtilis [12], over 128 µg/mL; with Escherichia coli [15], over 128 µg/mL; in the assay with Staphylococcus aureus [18] it was 1 µg/mL (≈ 3.02 µM). Moreover, in the assay on Pseudomonas aeruginosa [19], the MIC was over 128 µg/mL. Also, the Ratio in assay [2], in assay [7] and in [17] was over 32 in each case. The inhibition entry in assay [13] and in assay [16] was “Dose-dependent effect” in each case. Further, the concentration for half-maximal inhibition (IC50) in [14] was 90.6 µM.
For `Cc1nc2ccccc2n1C(=O)/C=C/c1ccc(F)cc1`, the MIC was 128 µg/mL (≈ 457 µM) against Streptococcus pyogenes [1]; 16 µg/mL (≈ 57.1 µM) in [3]; over 128 µg/mL against Staphylococcus aureus [4]; 64 µg/mL (≈ 228 µM) in the assay on Staphylococcus aureus [5]; 128 µg/mL (≈ 457 µM) against Escherichia coli [6]; 64 µg/mL (≈ 228 µM) with Streptococcus pyogenes [8]. The MIC with Bacillus subtilis [9] was 128 µg/mL (≈ 457 µM); with Pseudomonas aeruginosa [10], 128 µg/mL (≈ 457 µM); against Staphylococcus aureus [11] it was 16 µg/mL (≈ 57.1 µM); with Bacillus subtilis [12], over 128 µg/mL; with Escherichia coli [15], over 128 µg/mL; in the assay with Staphylococcus aureus [18], 0.5 µg/mL (≈ 1.78 µM). This compound also gave an MIC with Pseudomonas aeruginosa [19] of over 128 µg/mL. Besides, the inhibition entry in assay [13] and in [16] was “Dose-dependent effect” in each case.
As to `O=C/C=C/c1ccccc1`, the figures for the MIC against Bacillus subtilis [20] and with Escherichia coli [21] were 500 µg/mL (≈ 3780 µM) and 1000 µg/mL (≈ 7570 µM), respectively.
`Cc1nc2ccccc2n1C(=O)/C=C/c1ccc(Cl)cc1`: the MIC against Streptococcus pyogenes [1] is 32 µg/mL (≈ 108 µM); in assay [3], 16 µg/mL (≈ 53.9 µM); in the assay with Staphylococcus aureus [4] it was over 128 µg/mL; against Staphylococcus aureus [5] it was 64 µg/mL (≈ 216 µM); against Escherichia coli [6] it was 128 µg/mL (≈ 431 µM); against Streptococcus pyogenes [8], 8 µg/mL (≈ 27 µM). The MIC against Bacillus subtilis [9] was 128 µg/mL (≈ 431 µM); against Pseudomonas aeruginosa [10] it was 128 µg/mL (≈ 431 µM); with Staphylococcus aureus [11] it was 8 µg/mL (≈ 27 µM); against Bacillus subtilis [12], over 128 µg/mL; in the assay on Escherichia coli [15], over 128 µg/mL; with Staphylococcus aureus [18] it was 0.5 µg/mL (≈ 1.68 µM). Further, the MIC against Pseudomonas aeruginosa [19] was over 128 µg/mL. For the same compound, the inhibition entry in [13] and in [16] was “Dose-dependent effect” each time.
On to `Cc1nc2ccccc2n1C(=O)/C=C/c1ccccc1`, for which the MIC against Streptococcus pyogenes [1] is 128 µg/mL (≈ 488 µM); in assay [3], 32 µg/mL (≈ 122 µM); in the assay with Staphylococcus aureus [4], over 128 µg/mL; against Staphylococcus aureus [5], 64 µg/mL (≈ 244 µM); in the assay on Escherichia coli [6] it was 128 µg/mL (≈ 488 µM); in the assay with Streptococcus pyogenes [8] it was 128 µg/mL (≈ 488 µM). Also, the MIC against Bacillus subtilis [9] is 128 µg/mL (≈ 488 µM); against Pseudomonas aeruginosa [10], 128 µg/mL (≈ 488 µM); with Staphylococcus aureus [11] it was 4 µg/mL (≈ 15.2 µM); against Bacillus subtilis [12] it was over 128 µg/mL; in the assay with Escherichia coli [15], over 128 µg/mL; against Staphylococcus aureus [18], 0.25 µg/mL (≈ 0.953 µM). Also, the MIC against Pseudomonas aeruginosa [19] is over 128 µg/mL. Further, the Ratio in the assay on Staphylococcus aureus [22], in the assay on Staphylococcus aureus [23] and in the assay on Staphylococcus aureus [24] was over 512 in each case.
Consider `Cc1nc2ccccc2n1C(=O)/C=C/c1ccccc1Cl`, for which the MIC in the assay on Streptococcus pyogenes [1] is over 128 µg/mL; in [3] it was 4 µg/mL (≈ 13.5 µM); against Staphylococcus aureus [4] it was 128 µg/mL (≈ 431 µM); against Staphylococcus aureus [5] it was 64 µg/mL (≈ 216 µM); in the assay with Escherichia coli [6], 128 µg/mL (≈ 431 µM); against Bacillus subtilis [9], 128 µg/mL (≈ 431 µM). The MIC is 128 µg/mL (≈ 431 µM) against Pseudomonas aeruginosa [10]; 32 µg/mL (≈ 108 µM) in the assay on Staphylococcus aureus [11]; over 128 µg/mL in the assay on Bacillus subtilis [12]; 128 µg/mL (≈ 431 µM) in the assay with Escherichia coli [15]; 16 µg/mL (≈ 53.9 µM) in the assay with Staphylococcus aureus [18]; 128 µg/mL (≈ 431 µM) in the assay on Pseudomonas aeruginosa [19]. In addition, the Ratio in [2], in assay [7] and in assay [17] was over 32 in each case.

Values taken from ChEMBL document CHEMBL3421607, “Design, synthesis and antibacterial activity of cinnamaldehyde derivatives as inhibitors of the bacterial cell division protein FtsZ” (Eur J Med Chem, 2015).
